In ChEMBL document CHEMBL2331243, “Discovery and mechanism study of SIRT1 activators that promote the deacetylation of fluorophore-labeled substrate” (J Med Chem, 2013):
Substitutions are numbered along the chain they refer to. The source made the active and inactive calls. The calls are words filed in the database; no cut-off is given here.

How the values were obtained:
[1] = target: T1, NAD-dependent protein deacetylase sirtuin-1 (Homo sapiens) (UniProt Q96EB6); test: Activation of N-terminal His6-tagged SIRT1 (156 to 664 amino acid residues) (unknown origin) expressed in Escherichia coli BL21(DE3) using ac-RHKKac-AMC as substrate at 50 uM after 45 mins by fluorimetric analysis relative to control
T1 sequence (whole entry): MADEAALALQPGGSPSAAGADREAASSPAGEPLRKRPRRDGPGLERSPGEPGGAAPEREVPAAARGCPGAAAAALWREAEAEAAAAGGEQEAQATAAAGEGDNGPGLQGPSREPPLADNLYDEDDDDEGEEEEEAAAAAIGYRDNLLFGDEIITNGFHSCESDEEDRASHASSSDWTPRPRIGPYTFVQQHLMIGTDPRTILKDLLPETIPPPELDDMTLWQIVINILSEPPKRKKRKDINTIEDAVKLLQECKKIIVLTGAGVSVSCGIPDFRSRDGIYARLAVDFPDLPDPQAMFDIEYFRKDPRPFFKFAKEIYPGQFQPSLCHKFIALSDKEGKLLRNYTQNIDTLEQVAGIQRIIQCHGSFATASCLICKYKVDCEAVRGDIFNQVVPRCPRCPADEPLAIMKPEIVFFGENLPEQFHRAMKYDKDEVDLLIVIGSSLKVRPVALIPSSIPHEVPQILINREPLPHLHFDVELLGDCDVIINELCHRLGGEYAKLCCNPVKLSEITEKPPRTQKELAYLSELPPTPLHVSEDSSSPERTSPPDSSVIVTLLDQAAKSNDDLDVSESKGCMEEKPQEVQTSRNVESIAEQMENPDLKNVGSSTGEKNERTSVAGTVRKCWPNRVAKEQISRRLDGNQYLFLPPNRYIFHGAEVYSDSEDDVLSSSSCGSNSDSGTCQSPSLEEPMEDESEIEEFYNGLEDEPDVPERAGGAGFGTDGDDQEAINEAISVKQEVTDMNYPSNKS
In short: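 Fluorogenic deacetylation screen: 1 μM SIRT1 with 750 μM NAD⁺ and 31.25 μM ac-RHKK_ac-AMC in Tris buffer (25 mM Tris, 137 mM NaCl, 2.7 mM KCl, 1 mM MgCl₂, pH 8.0). Compounds at 50 μM from DMSO stocks; DMSO alone as blank. Trypsin then releases AMC from deacetylated peptide; fluorescence read at 340/490 nm.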

[2] = tested on: T2, NAD-dependent protein deacetylase sirtuin-1 (Homo sapiens), Q96EB6 [R446A]; test: Activation of SIRT1 R446A mutant (unknown origin) at 50 uM relative to control
T2 sequence (whole entry): T1 sequence (whole entry) with R446A
In short: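 SIRT1 R446A mutant made by site-directed mutagenesis, expressed in E. coli and purified on Ni-NTA. Fluorescent deacetylation assay used 1 μM enzyme, 750 μM NAD⁺, 31.25 μM ac-RHKK_ac-AMC and 50 μM compound versus DMSO, in Tris buffer pH 8.0. Trypsin released AMC from deacetylated peptide, read at ex 340/em 490 nm.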

[3] = target: T1, NAD-dependent protein deacetylase sirtuin-1 (Homo sapiens); test: Activation of SIRT1 in human MCF7 cells assessed as reduction in doxorubicin-induced acetyl-p53 level at <100 uM after 6 hrs by Western blotting analysis; type: cell-based
In short: (§1)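 MCF-7 cells were seeded at 1 × 10⁵ in DMEM with 10% fetal calf serum and grown 24 h at 37 °C, 5% CO₂. They then got gradient compound concentrations with 0.1 μM trichostatin and 5 μM doxorubicin for 6 h, then lysis. 50 μg protein was run on a 9% gel and blotted with polyclonal anti-acetyl-p53 (Lys382) at 4 °C overnight, with HRP anti-rabbit detection.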

[4] = target: T1, NAD-dependent protein deacetylase sirtuin-1 (Homo sapiens); test: Activation of N-terminal His6-tagged SIRT1 (156 to 664 amino acid residues) (unknown origin) expressed in Escherichia coli BL21(DE3) using ac-RHKKac-NH2 as substrate after 45 mins by HPLC analysis
[5] = target: T1, NAD-dependent protein deacetylase sirtuin-1 (Homo sapiens); test: Activation of SIRT1 in human MCF7 cells assessed as reduction in doxorubicin-induced acetyl-p53 level at >100 uM after 6 hrs by Western blotting analysis; type: cell-based; in short: as §1
[6] = target: T3, NAD-dependent protein deacetylase sirtuin-2 (Homo sapiens, UniProt Q8IXJ6); test: Activation of at N-terminal GST-tagged SIRT2 (34 to 356 amino acid residues) (unknown origin) expressed in Escherichia coli BL21(DE3) using ac-RHKKac-AMC as substrate after 45 mins by fluorometric analysis
T3 sequence (Q8IXJ6 whole entry): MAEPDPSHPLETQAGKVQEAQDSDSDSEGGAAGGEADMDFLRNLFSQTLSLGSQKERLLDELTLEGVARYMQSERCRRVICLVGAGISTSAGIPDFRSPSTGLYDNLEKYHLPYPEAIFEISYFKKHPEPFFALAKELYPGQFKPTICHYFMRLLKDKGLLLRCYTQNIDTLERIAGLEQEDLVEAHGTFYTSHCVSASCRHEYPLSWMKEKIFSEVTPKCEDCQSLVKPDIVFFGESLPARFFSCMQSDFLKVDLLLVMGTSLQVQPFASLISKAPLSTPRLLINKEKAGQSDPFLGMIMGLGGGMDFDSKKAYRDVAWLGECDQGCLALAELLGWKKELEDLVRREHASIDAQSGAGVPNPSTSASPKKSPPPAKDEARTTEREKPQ
In short: (§2)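 Fluorescent deacetylation assay in 25 mM Tris, 137 mM NaCl, 2.7 mM KCl, 1 mM MgCl₂, pH 8.0, with 750 μM NAD⁺ and 31.25 μM ac-RHKK_ac-AMC. Enzyme was 3.6 μM SIRT3 or 4.2 μM GST-SIRT2, set to match SIRT1 activity. Trypsin released AMC from the deacetylated peptide, read at ex 340 / em 490 nm. Compounds were added from DMSO (DMSO as blank): single point at 50 μM, or 3-fold DMSO dilution series. EC1.5 (concentration giving 50% activity increase) and maximum activation were fitted to a dose–response function.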

[7] = target: T4, NAD-dependent protein deacetylase sirtuin-1 (Homo sapiens, UniProt Q96EB6); test: Activation of N-terminal His6-tagged SIRT1 (156 to 664 amino acid residues) (unknown origin) expressed in Escherichia coli BL21(DE3) using ac-RHKKac-AMC as substrate after 45 mins by fluorometric analysis
T4 sequence (Q96EB6 whole entry): T1 sequence (whole entry)

[8] = target: T5, NAD-dependent protein deacetylase sirtuin-3, mitochondrial (Homo sapiens) (UniProt Q9NTG7); test: Activation of N-terminal His6-tagged SIRT3 (118 to 399 amino acid residues) (unknown origin) expressed in Escherichia coli BL21(DE3) using ac-RHKKac-AMC as substrate at 50 uM after 45 mins by fluorometric analysis relative to control; in short: as §2
T5 sequence (whole entry): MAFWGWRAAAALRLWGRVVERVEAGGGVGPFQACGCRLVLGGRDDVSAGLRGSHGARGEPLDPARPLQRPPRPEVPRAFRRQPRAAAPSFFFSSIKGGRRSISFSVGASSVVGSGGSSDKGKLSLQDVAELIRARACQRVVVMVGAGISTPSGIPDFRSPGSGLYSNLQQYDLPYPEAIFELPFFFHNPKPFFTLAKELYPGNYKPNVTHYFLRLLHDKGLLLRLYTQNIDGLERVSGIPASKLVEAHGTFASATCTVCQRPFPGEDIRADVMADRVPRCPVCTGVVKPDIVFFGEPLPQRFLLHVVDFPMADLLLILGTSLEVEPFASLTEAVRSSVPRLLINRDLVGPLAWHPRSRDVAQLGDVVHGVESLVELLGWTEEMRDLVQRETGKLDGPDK

[9] = target: T6, NAD-dependent protein deacetylase sirtuin-2 (Homo sapiens) (UniProt Q8IXJ6); test: Activation of at N-terminal GST-tagged SIRT2 (34 to 356 amino acid residues) (unknown origin) expressed in Escherichia coli BL21(DE3) using ac-RHKKac-AMC as substrate at 50 uM after 45 mins by fluorometric analysis relative to control; in short: as §2
T6 sequence (whole entry): T3 sequence (Q8IXJ6 whole entry)

[10] = target: T7, NAD-dependent protein deacetylase sirtuin-3, mitochondrial (Homo sapiens, UniProt Q9NTG7); test: Activation of N-terminal His6-tagged SIRT3 (118 to 399 amino acid residues) (unknown origin) expressed in Escherichia coli BL21(DE3) using ac-RHKKac-AMC as substrate after 45 mins by fluorometric analysis; in short: as §2
T7 sequence (Q9NTG7 whole entry): T5 sequence (whole entry)

| max activation [1] | max activation [2] | Activity [3] | Activity [4] | Activity [5] | EC50 [6] | EC50 [7] | max activation [8] | max activation [9] | EC50 [10] | SMILES |
| --- | --- | --- | --- | --- | --- | --- | --- | --- | --- | --- |
| 802% | 239% | inactive | inactive | Active |  |  |  |  |  | Oc1ccc(/C=C/c2cc(O)cc(O)c2)cc1 |
| 194% |  |  |  |  | 11.6 µM | 1.8 µM | 199% | 257% | 28.6 µM | O=C(N/N=C/c1cc(Br)c(O)c(Br)c1O)c1ccc2cc(-c3ccccc3)ccc2c1 |
